From PubChem BioAssay
CHRM4 agonist: agonists of human muscarinic M4 receptor (CHRM4); P08173; CHO-K1 hM4/Gqi5, Fluo-8 calcium fluorescence; vehicle 0%, full acetylcholine response 100%; activation, % at 3 µM; 0.14% of 360,000 active;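 active means activation above the run mean over all test wells plus 3 SD, cut at about 32% in these data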;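 further: peak over basal fluorescence ratio per well then scaled between controls; 0% = DMSO wells and 100% = acetylcholine at EC100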
CHRM4 antagonist: antagonists of human muscarinic M4 receptor (CHRM4); CHO-hM4 cells, ACh EC80, Fluo-8 calcium fluorescence; AID 624125; 0.73% of 360,000 active; inhibition, % at 3 µM;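 active means inhibition above its plate's cutoff, the mean inhibition of sample wells plus 3 SD, cut at about 27% in these data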;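 further: 0% = acetylcholine EC80 with DMSO and 100% = DMSO without agonist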
CHRM4 PAM: CHRM4 positive allosteric modulation; P08173; CHO-K1 hM4/Gqi5, Fluo-8 calcium fluorescence, ACh EC20; 0% = ACh EC20, 100% = maximal ACh; activation, % at 3 µM; 0.4% of 360,000 active;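 active means activation above its plate's cutoff, the mean activation of sample wells plus 3 SD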
M5 antag: blocks acetylcholine activation of human M5 receptor | AID 624040 | CHO-hM5 cells, Fluo-8 calcium fluorescence, ACh EC80 | 0.59% of 360,000 active | P08912 | inhibition, % at 3 µM;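 active means inhibition above a per-plate cutoff, the mean of that plate's test compounds plus 3 SD, cut at about 27% in these data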;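 further: 0% = acetylcholine EC80 with DMSO and 100% = DMSO without agonist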
Target sequence (P08912 whole entry, looked up): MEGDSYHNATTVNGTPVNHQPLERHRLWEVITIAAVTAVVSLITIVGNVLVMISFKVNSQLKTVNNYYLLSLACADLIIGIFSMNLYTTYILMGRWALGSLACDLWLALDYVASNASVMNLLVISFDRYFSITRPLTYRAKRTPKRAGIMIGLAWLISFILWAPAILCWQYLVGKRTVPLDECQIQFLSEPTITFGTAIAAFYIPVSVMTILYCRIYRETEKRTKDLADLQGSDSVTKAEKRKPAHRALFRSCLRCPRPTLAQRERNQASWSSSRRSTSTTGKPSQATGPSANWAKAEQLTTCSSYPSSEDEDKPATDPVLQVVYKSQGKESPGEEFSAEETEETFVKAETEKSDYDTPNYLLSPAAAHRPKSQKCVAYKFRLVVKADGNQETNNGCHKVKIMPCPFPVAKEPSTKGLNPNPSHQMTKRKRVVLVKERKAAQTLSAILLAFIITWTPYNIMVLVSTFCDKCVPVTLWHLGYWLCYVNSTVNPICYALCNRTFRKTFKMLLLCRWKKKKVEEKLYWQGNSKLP
CHRM5 PAM: CHRM5 positive allosteric modulation; CHO-K1 hM5, Fluo-8 calcium, ACh EC20 PAM; 0% = ACh EC20, 100% = ACh EC100; P08912; activation, % at 3 µM; 0.3% of 360,000 active; AID 624038;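 active means activation above the run cutoff, the mean activation of all test compounds plus 3 SD, cut at about 18% in these data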
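System: CHO-K1 hM5 cells. Reagent: acetylcholine, EC20 level. Compound dosing: single dose, 3 µM nominal final test concentration. Timing: Post-acetylcholine fluorescence recording 140 s. Detection: Fluo-8 calcium fluorescence. Read-out: % activation, ACh-normalized. Benchmarks: ACh EC20 and EC100 wells. Repeats: singlicate, one well per test compound.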
M5 ag: CHRM5 agonism in calcium assay; P08912; CHO-K1 hM5 cells, Fluo-8 calcium fluorescence; 0% DMSO wells, 100% maximal acetylcholine response; activation, % at 3 µM; 0.19% of 360,000 active; AID 624037;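 active means activation above the run's mean over test compounds plus 3 SD, cut at about 23% in these data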;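 further: signal is peak over basal fluorescence ratio across the kinetic read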
Active calls of the source: *; ! = not confirmed by another sample. Compounds with a hit are over-represented: about 1.8% of the library has one in this group of screens.

SMILES | CHRM4 agonist | CHRM4 antagonist | CHRM4 PAM | M5 antag | CHRM5 PAM | M5 ag
Oc1ccc(Cl)cc1/C=N/c1nccs1 | 1.0 | 6.8 | 4.0 | -3.8 | -0.7 | -1.7
C[C@H](CO)N1C[C@H](C)[C@H](CN(C)S(=O)(=O)c2cccs2)OCc2cnnn2CCCC1=O | 0.5 | 5.7 | -1.4 | -1.8 | 2.4 | -0.4
COc1cc(CNC[C@H]2O[C@@H](n3cnc(C(N)=O)n3)[C@H](O)[C@@H]2O)ccc1OCc1cccc(Cl)c1 | 1.1 | -34.0 | 1.0 | -2.8 | -4.7 | 0.5
O=C(CSc1nnc(NC(=O)c2ccco2)s1)Nc1ccc(F)cc1F | 0.9 | 2.8 | 4.6 | 11.4 | -8.3 | -0.5
O=C(N/N=C\c1c(O)ccc2ccccc12)c1cncc(Br)c1 | 38.0* | -5.6 | -6.6 | -6.2 | -9.5 | 67.0*
CCc1cccc(CC)c1-n1c(SCC(=O)N2CCc3ccccc32)nc(O)cc1=O | 0.4 | -6.8 | 2.5 | 6.9 | 0.2 | 2.6
COc1ccc(C2C(C(=O)N3CCN(C)CC3)c3ccccc3C(=O)N2C2CCCCC2)cc1 (stereo unspecified) | 1.6 | -9.0 | 22.4* | -8.1 | 22.2* | -10.7
CSc1cccc(NC(=O)CN(C)S(=O)(=O)c2cnc[nH]2)c1 | 1.0 | 5.6 | 0.0 | -11.7 | 5.6 | -1.4
COc1cc(NCc2ccccc2)c2ncn(Cc3ccccc3)c2c1 | 17.0 | -19.7 | 36.1* | -23.6 | 21.8* | 10.1
Cc1ccc(O)c(C(=O)c2cnc(/N=C(\N)N(C)C)nc2)c1 | 1.6 | 38.4* | -21.0 | -5.9 | -1.0 | -8.1
CC(C)(C)C(=O)Nc1ccc2c(c1)OCCOCCOc1cc(NC(=O)C(C)(C)C)ccc1OCCOCCO2 | 1.2 | 0.9 | -6.8 | -17.7 | -0.1 | 2.1
COc1ccc(N2CCN(C3CCCN(Cc4cccc(C(C)=O)c4)C3)CC2)cc1 (stereo unspecified) | 1.1 | 4.3 | 1.4 | -13.3 | 16.2 | -1.9
COc1ccc(-n2nnc3c(=O)n(CC(=O)N4CCCc5ccccc54)cnc32)cc1 | 0.1 | 1.1 | -1.7 | 2.2 | -2.8 | 0.0
CCOc1ccc(S(=O)(=O)Nc2cccc(C(=O)N3CC(C)OC(C)C3)c2)cc1 (stereo unspecified) | 1.6 | 3.7 | -4.8 | -2.8 | -1.5 | 6.6
CN1CCCN(Cc2nc(-c3cccc(C(F)(F)F)c3)no2)CC1 | 15.8 | 8.9 | -8.8 | 16.3 | -3.6 | -6.6
CC(C)(C)c1ccc(Nc2n[nH]c3ccccc23)cc1 | -0.6 | -22.6 | 21.2* | -5.0 | -1.9 | -0.1
Cc1cc(C(F)F)n2nc(C(=O)Nc3cc(C)on3)nc2n1 | 1.2 | 4.2 | 27.8* | -11.3 | 5.3 | -1.0
O=C(Nc1nnc(C23CC4CC(CC(C4)C2)C3)s1)c1ccc(N2C(=O)CCC2=O)cc1 | 0.5 | 59.7* | -16.2 | 12.7 | -19.8 | -0.1
NS(=O)(=O)c1ccc(CCNC(=O)c2cccc(S(=O)(=O)N3CCc4ccccc43)c2)cc1 | 4.2 | 5.6 | -0.2 | 9.5 | -6.8 | -1.6
CC(C)(CNC(=S)NCCc1ccccc1)CNC(=S)NCCc1ccccc1 | 18.2 | 26.3 | -16.5 | 27.8* | -17.3 | 5.1
CCCS(=O)(=O)NC(=O)C1(C)CCCN(C(=O)c2ccc(C#N)cc2)C1 (stereo unspecified) | 0.7 | -6.4 | 0.5 | -2.9 | -1.0 | -0.4
COc1ccc(CNC(=O)Nc2nc(C(N)Cc3ccc(C(F)(F)F)cc3)cs2)cc1 (stereo unspecified) | 20.5 | 20.7 | 4.5 | 1.9 | 2.8 | 6.6
COc1cccc(C(=O)NCCSCc2ccccc2Cl)c1 | 1.8 | -8.8 | -5.5 | -7.3 | 18.1* | -6.3
CC1CCCN(CC(=O)N2c3ccccc3Sc3ccccc32)C1 (stereo unspecified) | -0.5 | 32.7* | -22.3 | 30.5* | -34.1 | -13.8
Cc1ccc(S(=O)(=O)N(C)C[C@H]2OCCCC[C@@H](C)Oc3ccc(N(C)C)cc3C(=O)N([C@H](C)CO)C[C@@H]2C)cc1 | 0.3 | -3.8 | 1.0 | -0.6 | 0.4 | 0.3
SMILES | CHRM4 agonist | CHRM4 antagonist | CHRM4 PAM | M5 antag | CHRM5 PAM | M5 ag
CN(C)C/C=C/C(O)(c1ccccc1)c1ccccc1 | 0.4 | 55.0* | -54.0 | 45.1* | -35.8 | -19.1
CCN(CC)CCN1C(=O)c2ccccc2NC1c1ccc(F)cc1 (stereo unspecified) | 0.4 | 2.5 | -6.8 | -8.0 | 3.0 | -7.7
CC(C)(C)OC(=O)C[C@@H]1C/C=C\C[C@@H](CC(=O)NCCO)C(=O)NC[C@@H](c2ccccc2)OC1=O | 0.6 | 2.8 | 3.8 | 1.6 | 4.7 | 4.8
Cn1c(SCC(=O)N2CCOCC2)nc2cccnc21 | 1.0 | 4.0 | -2.3 | -18.2 | 20.8* | -3.3
Cc1n[nH]c2ccccc2c1=O | 0.3 | -1.7 | 0.3 | 2.4 | 2.1 | 1.6
CCCCCC(=O)Nc1cccc(C2=NOC3(C2)C[C@H](C(N)=O)N(C(=O)c2ccccc2)C3)c1 (stereo partly specified) | 1.6 | 4.6 | 13.1 | 2.6 | 18.7* | 2.8
CCN1C(=O)CC2(C[N+]3(C)CCC2CC3)C1=O (stereo unspecified) | 1.4 | 3.8 | -17.8 | 52.9* | -16.6 | -5.5
Cc1cccc(-n2c(-c3ccncc3)n[nH]c2=S)c1 | 0.2 | -4.7 | 17.0* | -3.8 | 3.0 | -0.5
COc1ccccc1NC(=O)Cn1nnc(-c2ccccc2NS(=O)(=O)c2ccccc2)n1 | 15.3 | 7.4 | -30.3 | 34.0* | -17.3 | 0.4
COc1ccc(CNC(=O)CN(C(=O)CCC(=O)Nc2nccs2)c2cccc(C)c2)cc1 | -1.1 | -6.9 | 1.4 | -12.5 | 5.2 | -0.8
Cc1sc2ncnc(N3CCC(C(=O)NNC(=O)COc4ccc(Cl)cc4)CC3)c2c1C | 20.9 | 2.8 | -8.1 | 15.1 | -17.6 | 7.0
O=C(NCc1ccccc1)c1ccc(F)c(F)c1 | 3.6 | 1.7 | 19.9* | -14.5 | 6.2 | 1.2
COC(=O)c1ccc(CN2CCC(Oc3cccc(C(=O)N4CCOCC4)c3)CC2)cc1 | 4.2 | 60.5* | -14.5 | 67.4* | -12.9 | -7.4
CN1C[C@@H]2C(c3ccccc3)C3(c4ccc(C#N)cc4)CC2(C3)[C@H]1c1ccccc1 (stereo partly specified) | 0.4 | -1.0 | 8.4 | 4.9 | 2.2 | -4.3
O=C(CNC(=O)Cc1ccccc1)N=Nc1c(O)n(Cc2ccc3c(c2)OCO3)c2ccccc12 | 0.7 | -17.8 | 21.2* | -4.5 | 11.0 | -4.3
CCOC(=O)C1=C[C@@H](C(C)(C)C)N(S(=O)(=O)c2ccc(C)cc2)[C@H]1c1ccc(Cl)c(Cl)c1 | 0.2 | -13.4 | 3.0 | -5.5 | 5.0 | 2.8
S=C1NCN(Cc2ccco2)CN1 | 2.1 | 4.4 | 5.6 | -5.5 | 23.5* | 4.9
